Measurements gathered from unrelated publications.
Target: Dual specificity mitogen-activated protein kinase kinase 1 (MAP2K1, Homo sapiens, UniProt Q02750)

C#Cc1n[nH]c2c(-c3cn([C@@H](C)c4ccccc4)c(=O)[nH]c3=O)cc(F)cc12 — inhibition (enzyme activity; inhibitor; 0.1 µM): 6.6%
COc1ncccc1-c1cnn2ccc(N3CCN(C(=O)OC(C)C)CC3)nc12 — remaining binding (binding; competition with immobilised ligand; 1 µM): 100%
Cn1cncc1[C@](O)(COc1ccc(C#N)cc1-c1ccc(OC(F)(F)F)cc1)c1ccc(C#N)cc1 — remaining binding (cell-free assay; competition with immobilised ligand; 1 µM): 100%
CC(C)(C)c1cc(C=C(C#N)C#N)cc(Br)c1O — remaining activity (enzyme activity; inhibitor; 0.5 µM): 90.8%
Nc1ncc(-c2nc(N3CCOCC3)nc(N3CCOCC3)n2)c(C(F)F)n1 — remaining binding (binding; competition with immobilised ligand; 10 µM): 83%
Cc1nn(C)cc1-c1nc2c(N3CCN(Cc4ccc(Cl)cc4)CC3)c(Cl)cnc2[nH]1 — remaining binding (binding; competition with immobilised ligand; 1 µM): 100%
O=c1[nH]c2ccccc2n1C1CCN(Cc2ccc(-c3[nH]c4cc5ncnc5cc4nc3-c3ccccc3)cc2)CC1 — remaining signal (cell-free assay; 0.5 µM): 96.8%
Cn1cc(-c2cc(F)cc(N3CCn4c(cc5c4CCCC5)C3=O)c2CO)cc(Nc2ccc(N3CCN(C4COC4)CC3)cn2)c1=O — inhibition (enzyme activity; inhibitor; 0.1 µM): 6%
C#Cc1n[nH]c2c(-c3cn([C@@H](C)c4ccccn4)c(=O)[nH]c3=O)cc(F)cc12 — inhibition (enzyme activity; inhibitor; 0.1 µM): 12%
N#CC1(c2ccccn2)CCN(Cc2cc(C(=O)O)c(=O)n3ccccc23)CC1 — remaining binding (cell-free assay; competition with immobilised ligand; 1 µM): 95%
Cn1cc(-c2cccc(N3CCc4c(sc5c4CC(C)(C)C5)C3=O)c2CO)cc(Nc2ccncn2)c1=O — inhibition (enzyme activity; inhibitor; 1 µM): 0%
